# This is a sample that favours compounds with a hit; in the whole collection about 3.1% have one here.
# Cneo AK release – Cryptococcus neoformans lysis via adenylate kinase release. lysis activity, % at 15 µM. AID 651654. C. neoformans lysis, adenylate kinase release luminescence, 4 h; normalised: neutral wells 0, clomiphene wells 100. actives 0.2% (n = 360,000);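 active = mean lysis activity across replicates of at least 80%, whatever share of replicates individually reach that level; inactive = mean lysis activity below 80%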
#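 Material – log-phase Cryptococcus neoformans yeast cells · Input – 5 × 10^6 yeast cells/mL · Medium – fresh YPD growth medium · Doses – single compound concentration per well · Timing – static 4 h at 37 °C with compound, 1 h detection · Detection – adenylate kinase release luminescence · Read-out – signal increase indicating cell lysis · Control set – Clomiphene as positive lysis control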
# DENV2 CPE rescue – protects cells from dengue virus 2 cytopathic effect; DENV2-infected cells, cytopathic effect rescue, plate reader; CPE inhibition, % at 9.99 µM; actives 1.7% (n = 350,000); in the data active = CPE inhibition above about 20%, passing the limit was not always enough; inconclusive = no clear call, values can overlap the other calls; tested in BHK-21 cells;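 note: 0% = median of neutral control wells and 100% = median of positive control wells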
# miR122 inh – inhibitors of miR-122 in Huh7 cells; activation (reporter increase), % at 12.5 µM; actives 0.3% (n = 340,000); Huh7 miR-122 Renilla luciferase sensor, 48 h; neutral wells = 0, positive control = 100;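 active = mean replicate activation score at least 90 and every replicate individually at or above 90; inconclusive = only one of the two criteria met; inactive = neither criterion met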;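 note: higher luciferase means less miR-122 activity so hits act as miR-122 inhibitors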
# Ecoli rRNA inh – selective bacterial rRNA inhibition in E. coli | E. coli WT GFP vs humanized-ribosome RFP mutants, fluorescence, 24 h; hits give low values; DMSO median 0, no signal -100 | actives 1.6% (n = 350,000) | GFP signal change (wild-type ribosome), % (concentration not given with the values);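 active = significant combined selectivity score with lowered wild-type GFP, culture density cut under 30%, mutant RFP and density less affected; inactive = any of these conditions unmet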
# E-sel inducer – induces E-selectin expression in human endothelial cells; actives 0.37% (n = 260,000); HUVEC E-selectin immunofluorescence imaging; normalized: neutral wells 0, TNF-alpha wells 100; activation, % at 7.58 µM; P16581;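 active = mean E-selectin-positive cell signal at least 10% of the positive control, reached in at least 60% of replicates, without over 20% cell loss; inconclusive = no rule given, readout overlaps actives, possibly toxicity-flagged; inactive = the rest, including those meeting only one limit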
# Target sequence (P16581 whole entry, looked up): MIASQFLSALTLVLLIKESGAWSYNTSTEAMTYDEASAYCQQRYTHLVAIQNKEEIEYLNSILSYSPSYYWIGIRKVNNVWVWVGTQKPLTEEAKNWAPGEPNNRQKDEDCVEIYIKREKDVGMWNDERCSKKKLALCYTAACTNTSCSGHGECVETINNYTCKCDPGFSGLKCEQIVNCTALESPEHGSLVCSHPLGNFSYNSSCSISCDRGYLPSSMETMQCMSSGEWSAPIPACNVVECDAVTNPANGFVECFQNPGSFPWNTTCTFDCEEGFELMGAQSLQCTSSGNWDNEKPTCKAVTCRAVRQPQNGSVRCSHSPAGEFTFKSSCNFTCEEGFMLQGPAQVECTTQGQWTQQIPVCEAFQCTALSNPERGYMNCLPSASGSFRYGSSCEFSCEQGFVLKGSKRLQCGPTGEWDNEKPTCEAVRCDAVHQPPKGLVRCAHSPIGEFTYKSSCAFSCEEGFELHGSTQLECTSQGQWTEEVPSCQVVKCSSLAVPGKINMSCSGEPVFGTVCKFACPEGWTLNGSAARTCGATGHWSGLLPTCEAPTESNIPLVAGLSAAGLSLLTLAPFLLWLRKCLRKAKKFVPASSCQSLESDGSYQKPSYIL
#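 material = human umbilical vein endothelial cells (HUVEC), E-selectin induction | quantity = 3,000 cells/well | medium = EGM-2 growth medium on 0.1% gelatin-coated wells | technique = immunofluorescence imaging | read-out basis = % PE-positive cells | control set = TNF-alpha positive control, DMSO neutral control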
# The depositor's hits bear a star; ? = inconclusive; . = no result shown; [ ] = dose if it differs, or a comment.
SMILES,Cneo AK release,DENV2 CPE rescue,miR122 inh,Ecoli rRNA inh,E-sel inducer
C[C@@H]1CN([C@H](C)CO)C(=O)c2cc(NS(=O)(=O)c3ccc(F)cc3)ccc2O[C@@H](C)CCCCO[C@@H]1CN(C)S(=O)(=O)c1cccs1,7,-7,-12[16.7 µM],1,.
CC(=O)Nc1sc(N/N=C/c2ccc(N(C)C)cc2)nc1-c1ccc(C)cc1,-2,-1,6,-33*,0
Cc1ccc(S(=O)(=O)N[C@H]2CC[C@H](CCn3cc(-c4cccnc4)nn3)O[C@@H]2CO)cc1,-19,5,.,0,0
C[C@@H]1CCCCO[C@H](CN(C)S(=O)(=O)c2cccs2)[C@H](C)CN([C@@H](C)CO)C(=O)c2cc(NS(=O)(=O)c3ccc(Cl)cc3)ccc2O1,45,31*,-1[16.7 µM],-1,.
COc1cccc(NC(=O)N2[C@@H]3CNC[C@H]2C3c2ccc(-c3cccc(OC)c3)cc2)c1 (stereo partly drawn),.,-5,.,-61,0
C[C@H](CO)N1C[C@H](C)[C@H](CN(C)S(=O)(=O)c2cccs2)Oc2ccc(NC(=O)Nc3ccccc3)cc2CC1=O,-5,-6,-10[16.7 µM],0,0
C[C@H]1CN(C)C(=O)Cc2cc(N(C)C)ccc2O[C@@H]1CN(C)C(=O)OC(C)(C)C,.,.,.,-1,.
CN(C)C(=O)c1ccc(-c2ccccc2[C@@H]2[C@H](C#N)N(C(=O)C3CCCC3)[C@H]2CO)cc1,.,?,.,5,0
O=S(=O)(Nc1nccs1)c1ccc(NCc2cc(Br)cc(Br)c2O)cc1,-3,0,0,-47*,.
C[C@@H]1CN([C@@H](C)CO)C(=O)c2cccc(NC(=O)CCCCCC(=O)Nc3ccccc3N)c2O[C@H]1CN(C)C(=O)Nc1ccc(F)cc1,.,49*,.,-1,-3
Cc1ccc2c(c1)C(=O)C(=O)N2CCOc1ccccc1,0,-2,21,-23*,0
Oc1cccc(/C=N/Nc2cc(N3CCOCC3)nc(N3CCOCC3)n2)c1,-3,.,0,.,.
O=C(Nc1ccccc1F)N1CC(=O)N2[C@H](CO)[C@@H](c3ccc(C#Cc4ccc(F)cc4)cc3)[C@@H]2C1,.,22*,.,-1,0
Cc1noc(C)c1NC(=O)N(C)C[C@@H]1Oc2ccc(NC(=O)C3CC3)cc2CC(=O)N([C@H](C)CO)C[C@@H]1C,107*,12,10[16.7 µM],4,0
CCOC(=O)C1=C2c3cc(OC)c(OC)cc3CC(C)(C)N2C(=O)C1=O,11,-1,-2,-3,-2
CCC(=O)N1[C@H](CO)[C@H](c2ccc(-c3cccnc3)cc2)[C@@H]1CN(C)C(C)=O,0,5,-14[16.7 µM],2,1
COc1ccc(NC(=O)Nc2ccc3c(c2)CC(=O)N([C@H](C)CO)C[C@H](C)[C@H](CN(C)S(=O)(=O)c2ccc(C)cc2)O3)cc1,.,.,.,-1,1
COc1ccc(COC(=O)C2=C(C)NC(=O)NC2c2ccc(O)c(OC)c2)cc1 (stereo not drawn),-5,-2,-4,-22*,.
CC(C)CC#Cc1ccc2c(c1)O[C@@H](CN(C)Cc1ccncc1)[C@@H](C)CN([C@@H](C)CO)S2(=O)=O,-5,0,-8[16.7 µM],-17,1
O=C(NC1CCC1)[C@H]1[C@H](CO)[C@H]2Cn3c(ccc(C4=CCCC4)c3=O)[C@H]2N1C(=O)C1CCC1,.,-3,.,1,0
Cc1ccccc1-c1ccc([C@@H]2[C@@H](CO)N3CCCCN(C(=O)c4cccnc4)C[C@H]23)cc1,-3,49*,4[16.7 µM],3,0
CC(C)CC#Cc1ccc2c(c1)O[C@@H](CN(C)C(=O)c1ccccc1)[C@H](C)CN([C@@H](C)CO)S2(=O)=O,-2,-2,9[16.7 µM],-6,0
CC(=O)N1C[C@@H]2[C@H](c3ccccc31)[C@@H](CO)N2C(=O)c1ccc(F)cc1,-1,-5,12[16.7 µM],4,0
C[C@H]1CN([C@@H](C)CO)C(=O)c2cccc(NS(=O)(=O)c3ccc(Cl)cc3)c2O[C@H]1CN(C)Cc1ccc(Cl)c(Cl)c1,1,-2,10[16.7 µM],4,0
COC(=O)C1=C(C)NC2=C(C(=O)CCC2)C1c1ccc(-c2ccsc2C(=O)OC)o1 (stereo not drawn),.,-1,.,-24*,.
SMILES,Cneo AK release,DENV2 CPE rescue,miR122 inh,Ecoli rRNA inh,E-sel inducer
O=C(COc1cccnc1[N+](=O)[O-])N1N=C(c2ccc(Cl)cc2)CC1c1ccco1 (stereo not drawn),.,.,-1,-20*,.
CS(=O)(=O)N1CCN(c2ccnc3cc(Cl)ccc23)CC1,-3,2,3,-16,.
COc1cc2c(cc1OC)CN(C(=O)[C@H]1[C@@H]3C(=O)O[C@@H](c4ccccc4)[C@@H](c4ccccc4)N3[C@@H](c3ccccc3OCCO)[C@]13C(=O)Nc1ccccc13)CC2,58,-10,.,.,.
COc1ccccc1-c1nnc2sc(-c3ccc(N(C)C)cc3)nn12,4,42*,?,-7,.
C[C@@H]1CN([C@@H](C)CO)C(=O)c2cccc(NC(=O)C3CCCCC3)c2O[C@@H]1CN(C)S(=O)(=O)c1ccc(F)cc1,2,15,-15[16.7 µM],-4,1
COc1cccc(C(=O)Nc2cc3c(cc2C(C)=O)OCCO3)c1,1,76*,34,2,1
Cc1ccc(S(=O)(=O)Nc2ccc3nc(N)sc3c2)cc1,-2,.,268*,.,.
CN(C)CCCN1c2ccc3ccccc3c2Sc2cccc(Cl)c21,.,-3,-1,-65,1
CC(C)(C)CC(C)(C)Nc1c(-c2ccc(O)cc2)nc2cnccn12,-2,.,-6,-25*,.
C[C@@H]1CN([C@H](C)CO)C(=O)c2cc(NS(=O)(=O)c3ccccc3)ccc2O[C@@H](C)CCCCO[C@@H]1CN(C)C,0,0,1[16.7 µM],-1,2
Cc1ccc(N/C=C/C(=O)c2cccs2)cc1C,-1,.,0,-20*,.
COc1ccccc1-c1ccc(SCc2ccccc2F)nn1,.,-8,.,-36*,1
O=C(NCc1cccc(F)c1)[C@@H]1[C@@H](CO)[C@@H]2Cn3c(cccc3=O)[C@H]1N2C(=O)c1cnccn1,-1,82*,4[16.7 µM],1,0
CN(C)CC(=O)N[C@H]1CC[C@@H](CC(=O)NCc2ccccc2F)O[C@@H]1CO,0,-1,.,1,0
C[C@@H]1CCCCO[C@@H](CN(C)C(=O)Cc2ccccc2)[C@@H](C)CN([C@@H](C)CO)C(=O)c2cc(NS(=O)(=O)c3cn(C)cn3)ccc2O1,0,-3,1[16.7 µM],2,1
C[C@@H]1CCCCO[C@@H](CN(C)Cc2ccc(C(F)(F)F)cc2)[C@H](C)CN([C@@H](C)CO)C(=O)c2cc(NC(=O)C3CCCCC3)ccc2O1,0,11,-7[16.7 µM],-1,0
C[C@H](CO)N1C[C@H](C)[C@H](CN(C)Cc2ccc(C(=O)Nc3ccccc3N)cc2)Oc2c(NS(=O)(=O)c3ccc(F)cc3)cccc2C1=O,.,14,.,-1,1
COc1cc(S(=O)(=O)NCc2ccncc2)c(OC)cc1Br,17,28*,.,1,-1
O=C(C[C@@H]1CC[C@@H]2[C@H](COC[C@H](O)CN2C(=O)Nc2ccc(Cl)c(Cl)c2)O1)NCc1ccc(Cl)c(Cl)c1,-7,44*,-8[16.7 µM],-58,0
CCC(=O)N1[C@H](CN(C)C(C)=O)[C@H](c2ccc(-c3cccnc3)cc2)[C@@H]1CO,-4,29*,-43[16.7 µM],4,0
O=C([C@H]1[C@H](CO)[C@H]2Cn3c(cccc3=O)[C@H]2N1Cc1ccccn1)N1CCC(Cc2ccccc2)CC1,.,-6,.,1,0
CNc1nc(N)c([N+](=O)[O-])c(NCc2ccccc2)n1,-1,76*,-3,2,-1

# High-throughput results as filed in PubChem.
